Source: ChEMBL document CHEMBL1123768, “Synthesis and characterization of all four isomers of the muscarinic agonist 2'-methylspiro[1-azabicyclo[2.2.2]octane-3,4'-[1,3]dioxolane]” (J Med Chem, 1987)

What was measured:
Rattus norvegicus [1] = organism: Rattus norvegicus; experiment: Determined for Functional efficacy compared to 1 uM muscarine in superior cervical ganglion
Procedure, shortened: (§1)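 Potentials were recorded by grease-gap between the ganglion body and the internal carotid nerve. Semicumulative concentration–response curves used 1-min agonist superfusions every 10 min. Potency is given as −log EC50 (M). Efficacy is the ratio to the maximum response to 1 µM (±)-muscarine chloride.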

Cavia porcellus [2] = organism: Cavia porcellus; experiment: (§2) Determined for potency (muscarinic agonistic activity) expressed in guinea pig ileum in vitro; format: functional
Procedure, shortened: (§3)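 Agonist-evoked contractions were recorded and concentration–response curves built. EC50 is the concentration giving 50% of that tissue's own maximum, reported as −log EC50 (M).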

Cavia porcellus [3] = organism: Cavia porcellus; experiment: Functional efficacy compared to 1 uM muscarine and the maximum response to carbachol in guinea pig isolated atria
[4] = (§4) Determined for potency (muscarinic agonistic activity) expressed in superior cervical ganglion in vitro; format: functional, tissue-based, Rattus norvegicus; procedure, shortened: as §1
Cavia porcellus [5] = organism: Cavia porcellus; experiment: Functional efficacy compared to 1 uM muscarine and the maximum response to carbachol in guinea pig ileum; procedure, shortened: as §3
Cavia porcellus [6] = organism: Cavia porcellus; experiment: (§5) Determined for potency (muscarinic agonistic activity) expressed in guinea pig isolated atria in vitro; format: functional
Cavia porcellus [7] = organism: Cavia porcellus; experiment: as §5; details: read-out: Log EC50 (converted)
Cavia porcellus [8] = organism: Cavia porcellus; experiment: as §2; details: read-out: Log EC50 (converted)
Rattus norvegicus [9] = organism: Rattus norvegicus; experiment: as §4; format: functional; details: for EC50: Rattus norvegicus, Superior cervical ganglion; procedure, shortened: as §1
[10] = molecular target: T1, Muscarinic acetylcholine receptor M2 (Rattus norvegicus) (UniProt P10980)
T1 sequence (whole entry): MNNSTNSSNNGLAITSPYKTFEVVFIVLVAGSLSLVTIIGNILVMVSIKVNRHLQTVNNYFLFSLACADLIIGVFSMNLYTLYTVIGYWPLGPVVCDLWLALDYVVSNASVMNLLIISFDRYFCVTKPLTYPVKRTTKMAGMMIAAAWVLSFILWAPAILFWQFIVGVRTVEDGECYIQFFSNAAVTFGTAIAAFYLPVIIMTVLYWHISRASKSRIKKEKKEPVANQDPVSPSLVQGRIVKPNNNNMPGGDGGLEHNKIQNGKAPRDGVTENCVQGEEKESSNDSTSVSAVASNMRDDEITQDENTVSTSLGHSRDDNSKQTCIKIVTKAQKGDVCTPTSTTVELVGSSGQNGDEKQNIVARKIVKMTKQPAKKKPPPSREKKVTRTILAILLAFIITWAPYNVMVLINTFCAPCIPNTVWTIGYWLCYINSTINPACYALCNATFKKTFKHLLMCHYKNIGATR

[11] = molecular target: T2, Muscarinic acetylcholine receptor M1 (Rattus norvegicus) (UniProt P08482)
T2 sequence (whole entry): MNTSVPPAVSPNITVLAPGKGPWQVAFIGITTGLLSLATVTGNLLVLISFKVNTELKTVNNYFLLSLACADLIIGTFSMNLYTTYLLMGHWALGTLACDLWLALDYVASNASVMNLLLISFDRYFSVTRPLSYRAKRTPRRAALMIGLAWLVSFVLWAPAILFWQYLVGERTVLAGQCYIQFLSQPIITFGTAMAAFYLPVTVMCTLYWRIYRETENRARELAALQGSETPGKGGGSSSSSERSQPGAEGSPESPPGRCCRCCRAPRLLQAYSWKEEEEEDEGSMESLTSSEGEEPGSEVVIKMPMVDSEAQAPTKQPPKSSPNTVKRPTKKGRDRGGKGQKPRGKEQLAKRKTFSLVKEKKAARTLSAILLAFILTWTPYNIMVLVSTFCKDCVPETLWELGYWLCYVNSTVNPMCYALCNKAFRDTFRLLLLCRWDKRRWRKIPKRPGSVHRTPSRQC

[12] = molecular target: T1, Muscarinic acetylcholine receptor M2 (Rattus norvegicus); remark: listed apart in the source
[13] = molecular target: T2, Muscarinic acetylcholine receptor M1 (Rattus norvegicus); remark: listed apart in the source

Structure (SMILES): CC1OCC2(CN3CCC2CC3)O1 (centres undefined) [listing 1 of 2 here]
- FE (Rattus norvegicus [1]): 0.7
- EC50 (Cavia porcellus [2]): 6.31 µM
- FE (Cavia porcellus [3]): 0.8
- Log EC50 [4]: -4.83
- FE (Cavia porcellus [5]): 0.8
- EC50 (Cavia porcellus [6]): 83.2 µM

Structure (SMILES): C[C@@H]1OCC2(CN3CCC2CC3)O1.C[C@H]1OCC2(CN3CCC2CC3)O1 (some centres undefined) [listing 1 of 2 here]
- FE (Rattus norvegicus [1]): 0.7
- FE (Cavia porcellus [3]): 0.8
- EC50 (Cavia porcellus [7]): 21.9 µM
- EC50 (Cavia porcellus [8]): 3.31 µM
- FE (Cavia porcellus [5]): 0.8
- EC50 (Rattus norvegicus [9]): 5.75 µM

Structure (SMILES): CC1OCC2(CN3CCC2CC3)O1 (centres undefined) [listing 2 of 2 here]
- K app [10]: 13 µM
- K app [11]: 6.8 µM

Structure (SMILES): C[C@@H]1OCC2(CN3CCC2CC3)O1.C[C@H]1OCC2(CN3CCC2CC3)O1 (some centres undefined) [listing 2 of 2 here]
- K app [12]: 8.4 µM
- K app [13]: 5.9 µM

Structure (SMILES): CC1OCC2(CN3CCC2CC3)O1 (single isomer, unassigned) [listing 1 of 2 here]
- EC50 (Cavia porcellus [2]): > 316 µM
- Log EC50 (Rattus norvegicus [9]): < -4

Structure (SMILES): CC1OCC2(CN3CCC2CC3)O1 (single isomer, unassigned) [listing 2 of 2 here]
- K app [12]: 92 µM
- K app [13]: 66 µM

Structure (SMILES): C[C@@H]1OCC2(CN3CCC2CC3)O1 (stereo in doubt; 1A1) [listing 1 of 2 here]
- Log EC50 (Rattus norvegicus [9]): < -4

Structure (SMILES): C[C@@H]1OCC2(CN3CCC2CC3)O1 (stereo in doubt; 1A1) [listing 2 of 2 here]
- K app [12]: 64 µM
- K app [13]: 55 µM

Structure (SMILES): C[C@H]1OCC2(CN3CCC2CC3)O1 (stereo in doubt; 1B1)
- K app [12]: 2.2 µM
- FE (Rattus norvegicus [1]): 0.8
- FE (Cavia porcellus [3]): 0.8
- EC50 (Cavia porcellus [7]): 14.8 µM
- K app [13]: 2.7 µM
- EC50 (Cavia porcellus [8]): 2.19 µM
- FE (Cavia porcellus [5]): 0.8
- Log EC50 (Rattus norvegicus [9]): -5.25

Structure (SMILES): C[C@@H]1OCC2(CN3CCC2CC3)O1 (stereo in doubt; 1B2) [listing 1 of 2 here]
- FE (Rattus norvegicus [1]): 0.7
- FE (Cavia porcellus [3]): 0.2
- EC50 (Cavia porcellus [7]): 100 µM
- EC50 (Cavia porcellus [8]): 20 µM
- FE (Cavia porcellus [5]): 0.7
- Log EC50 (Rattus norvegicus [9]): -4.56

Structure (SMILES): C[C@@H]1OCC2(CN3CCC2CC3)O1 (stereo in doubt; 1B2) [listing 2 of 2 here]
- K app [12]: 8.5 µM
- K app [13]: 4.1 µM

Structure (SMILES): C[N+](C)(C)CCOC(N)=O.[Cl-] [CARBACHOL]
- K app [12]: 1.9 µM
- FE (Cavia porcellus [3]): 1
- EC50 (Cavia porcellus [7]): 0.209 µM
- K app [13]: 45 µM
- EC50 (Cavia porcellus [8]): 0.102 µM
- FE (Cavia porcellus [5]): 1

Structure (SMILES): C[C@@H]1O[C@H](C[N+](C)(C)C)C[C@H]1O [MUSCARINE]
- K app [12]: 2.3 µM
- FE (Rattus norvegicus [1]): 1.1
- K app [13]: 28 µM
- EC50 (Rattus norvegicus [9]): 0.17 µM
